High-throughput results (PubChem BioAssay)
PG9 Ab binder: binders of HIV-1 gp120 antibody PG9, primary screen, biochemical, TR-FRET; inhibition, % at 6.7 µM; TR-FRET gp120-PG9 antibody binding; HIV-1 gp120 / PG9 antibody interaction; actives 0.43% (n = 360,000); in the data active = inhibition above about 8.5%
Rev-erbA mod: modulators of Rev-erb alpha DNA binding, primary screen, biochemical, FITC-DNA, fluorescence polarization, uHTS. actives 0.79% (n = 370,000). activity, % at 10 µM. Rev-erbα–FITC-DNA binding, 90 min. Nuclear receptor subfamily 1 group D member 1 (Homo sapiens), P20393;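 active = activity above about 14%, limit read from the data; passing the limit was not always enough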
Target sequence (P20393 whole entry, looked up): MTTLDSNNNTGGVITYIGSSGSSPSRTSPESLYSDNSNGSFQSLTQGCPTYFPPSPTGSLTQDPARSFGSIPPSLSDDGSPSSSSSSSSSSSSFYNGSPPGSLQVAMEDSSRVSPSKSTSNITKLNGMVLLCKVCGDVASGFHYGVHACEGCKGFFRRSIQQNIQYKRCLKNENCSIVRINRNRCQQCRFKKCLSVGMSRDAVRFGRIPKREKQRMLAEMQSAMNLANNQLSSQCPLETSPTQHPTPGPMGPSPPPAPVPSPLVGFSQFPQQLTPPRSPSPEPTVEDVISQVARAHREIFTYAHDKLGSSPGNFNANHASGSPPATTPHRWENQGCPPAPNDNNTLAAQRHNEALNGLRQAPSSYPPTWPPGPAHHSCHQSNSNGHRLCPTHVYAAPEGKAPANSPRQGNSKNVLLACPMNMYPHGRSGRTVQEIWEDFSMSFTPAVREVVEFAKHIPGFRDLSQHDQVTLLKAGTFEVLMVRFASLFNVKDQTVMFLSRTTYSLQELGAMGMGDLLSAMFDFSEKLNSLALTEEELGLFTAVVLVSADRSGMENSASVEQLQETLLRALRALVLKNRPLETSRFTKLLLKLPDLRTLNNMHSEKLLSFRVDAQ
MC4R antagonist: MC4R antagonists of cAMP signaling, primary screen, cell-based, TR-FRET, antagonist arm of biased-ligand search; MC4R-expressing cells, MTII-stimulated cAMP, LANCE TR-FRET; inhibition, % at 6.5 µM; Melanocortin receptor 4 (Homo sapiens), P32245; actives 0.48% (n = 360,000);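 active = inhibition above its plate's cutoff, the mean of tested wells on that plate plus 3 SD, cut at about 29% in these data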
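Assay system: U2OS cells stably expressing human melanocortin 4 receptor (MC4R) / Dosing: 6.5 µM / Timing: compound 30 min, challenge 1 h, detection 1 h / Measured by: Eu-cAMP/anti-cAMP TR-FRET, emission 671 nm / Replicates: singlicate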
MC4R ag barr: MC4R agonists recruiting beta-arrestin, primary screen, cell-based, luminescence, agonist arm of biased-ligand search. Melanocortin receptor 4 (Homo sapiens), P32245. U2OS MC4R beta-arrestin complementation; percent of melanotan II response, DMSO zero. activation, % at 8.9 µM. actives 0.98% (n = 360,000). AID 540308, 2011;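 active = activation above a per-plate cutoff, the mean activation of sample wells on that plate plus 3 SD, cut at about 8% in these data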
NR2E3 ag-1: NR2E3 agonists in two-hybrid cells, primary screen, cell-based, luminescence, CHO-S, Gal4-NCOR/VP16-NR2E3; Photoreceptor-specific nuclear receptor (Homo sapiens), Q9Y5X4; luciferase; inhibition of corepressor binding, % at 3.98 µM; actives 0.35% (n = 360,000); AID 602229, 2012;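 active = inhibition above the mean of all tested compounds plus 3 SD, cut at about 70% in these data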;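 also: higher means lower luciferase signal from less NR2E3 corepressor binding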
NR2E3 ag-2: inhibitors of NR2E3-RetCOR corepressor binding, primary screen, NR2E3 agonist project, biochemical, TR-FRET, GST-NR2E3, biotin-RetCOR | Photoreceptor-specific nuclear receptor (Homo sapiens), Q9Y5X4 | 1536-well | inhibition of corepressor binding, % at 4.78 µM | actives 0.12% (n = 320,000);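 active = percent inhibition above the cutoff of mean plus 3 SD of all tested compounds, set per screening campaign, cut at about 20% in these data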
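Material – GST-tagged NR2E3 plus biotinylated RetCOR corepressor · Quantity – NR2E3 fusion 1.35 nM · Times – 5 h incubation at 4 °C · Medium – pH 7.5 Tris-based buffer · Technique – TR-FRET, Eu(K)-anti-GST donor, streptavidin-D2 acceptor, ex 340, em 617/671 nm · Benchmarks – high control biotin, low control 0.6% DMSO · Format – 1536-well plates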
PG9 bind confirm: binders of anti-gp120 antibody PG9, confirmation, biochemical, TR-FRET. inhibition, % at 6.7 µM. actives 90% (n = 1,500). shares compounds with PG9 Ab binder. TR-FRET PG9 antibody binding; in the data active = inhibition above about 9%
PGV04 counter: binders of control antibody PGV04, counter-screen for PG9 antibody binder project, biochemical, TR-FRET, distinct HIV envelope site. inhibition, % at 6.7 µM. AID 651604, 2012. TR-FRET PGV04 antibody-gp120 binding. actives 95% (n = 1,500). shares compounds with PG9 Ab binder; in the data active = inhibition above about 9.5%
NR1D1 mod conf: modulators of Rev-erb alpha DNA binding, confirmation, biochemical, FITC-DNA, fluorescence polarization, single point. shares compounds with Rev-erbA mod. actives 61% (n = 3,000). activation, % at 25 µM. 90 min. AID 1259319, 2017;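 active = activation at or above a set limit, or at least 3 SD above the negative control mean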
RORg counter: modulation of RORgamma DNA binding, dose response, counter-screen for Rev-erb alpha modulator project, biochemical, fluorescence polarization, FITC-DNA; purified RORgamma protein-FITC-DNA binding; AID 1259320, 2017; IC50, µM; shares compounds with Rev-erbA mod; actives 8% (n = 910);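 active = Compounds whose fitted half-maximal concentration for disrupting protein-DNA binding is below 10 micromolar; the record names Rev-erb in its text, so the target is in doubt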
Of the large screens only hits and unclear results are named; the others gave an inactive call (follow-up assays come after a bar, where shown). Rows were chosen to be rich in hits. Some 2.7% of all compounds tested hit in one or more screens of this group.

CCOc1ncccc1C(=O)Nc1ccc(Cl)c(S(=O)(=O)N2CCCC2)c1	PG9 Ab binder 11.4, Rev-erbA mod 32.9 | PG9 bind confirm inactive | PGV04 counter 10.1 | NR1D1 mod conf 18.6
CCc1nonc1NC(=O)c1oc2cc(Br)ccc2c1C	PG9 Ab binder 18.4, Rev-erbA mod 16.8 | PG9 bind confirm 19.8 | PGV04 counter 38.1 | NR1D1 mod conf inactive
C[C@H]1CN([C@@H](C)CO)C(=O)CCCn2nncc2CO[C@H]1CN(C)C(=O)Nc1ccc(N2CCCCC2)cc1	none (no result: NR2E3 ag-2)
O=C(Nc1ccc2c(c1)C(=O)NC2=O)c1cc(Cl)ccc1Cl	PG9 Ab binder 9.5, Rev-erbA mod 144.3 | PG9 bind confirm 10.1 | PGV04 counter 15.3 | NR1D1 mod conf 120.8 | RORg counter inactive
CCC(Cc1ccccc1)NCc1c(C(=O)O)c(C)n(Cc2ccccc2)c1C (centres undefined)	none
CCCCc1cc(=O)oc2cc(OCC(=O)Nc3ccccn3)ccc12	none
COc1ccc(C(=O)Nc2nc3ccc(S(C)(=O)=O)cc3s2)cc1	PG9 Ab binder 45.8, Rev-erbA mod 26.9 | PG9 bind confirm 40.8 | PGV04 counter 57.9 | NR1D1 mod conf inactive
Cc1ccccc1Nc1nnc(SCC(=O)NC(=O)Nc2ccc3c(c2)OCCO3)s1	none (no result: PG9 Ab binder, Rev-erbA mod, MC4R antagonist, MC4R ag barr, NR2E3 ag-1)
CN(C)CCNC(=O)c1cccc(-c2cnc3c(NC=O)cc(-c4cccc(F)c4)cn23)c1	none (no result: NR2E3 ag-2)
C=CCOc1ccc(CN(C)CC(=O)N(CC(C)C)c2c(N)n(CC(C)C)c(=O)[nH]c2=O)cc1	none
C#CCn1c(=NC(=O)c2ccc(Br)s2)sc2cccc(OC)c21	PG9 Ab binder 10.8, Rev-erbA mod 27.0 | PG9 bind confirm 15.1 | PGV04 counter 25.9 | NR1D1 mod conf 42.6 | RORg counter inactive
COc1ccc(Cl)cc1NC(=O)c1[nH]c(C)c(C(C)=O)c1C	PG9 Ab binder 27.0, Rev-erbA mod 30.6 | PG9 bind confirm 28.4 | PGV04 counter 31.4 | NR1D1 mod conf 35.0 | RORg counter inactive
CCOC(=O)/C(C#N)=C/c1cc2ccccc2nc1N1CCCCC1	PG9 Ab binder 26.8, Rev-erbA mod 43.3 | PG9 bind confirm 25.2 | PGV04 counter 29.7 | NR1D1 mod conf 43.0 | RORg counter inactive
CCCc1cc(=O)[nH]c(SCC(=O)c2[nH]c(C)c(C(=O)OCC)c2C)n1	none
COC1OC(CO)C(O)C(O)C1O (centres undefined)	none
CCOc1ccc(OCC)c(NC(=O)CCS(=O)(=O)c2ccc(Br)s2)c1	none
